Broadly, the Ki is a dissociation constant, usually derived from enzyme kinetics or from competition with a known ligand. High values mean a looser hold on the target, low ones a stronger hold on the target.

The target in assay [1] is T1, 5-hydroxytryptamine receptor 6 (Homo sapiens, UniProt P50406). Briefly: Binding affinity as displacement of [3H]5-HT binding to 5-hydroxytryptamine 6 receptor in HeLa cells. In kind it is cell-based. In short, it runs like this:
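Human 5-HT6 stably expressed in HeLa cells; washed membranes in 50 mM Tris, 0.03% ascorbic acid, pH 7.6. Nonspecific binding defined with 10 µM 5-HT. Filtration and scintillation counting; one-site fit gave IC50, converted to Ki by Cheng-Prusoff. Geometric mean of ≥3 experiments, each in duplicate.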
On the technique in general: Displacement assays read how much labelled ligand stays bound in the presence of the test substance.

The target in assay [2] is 5-hydroxytryptamine receptor 5A (Rattus norvegicus, UniProt P35364). Briefly: Binding affinity against 5-hydroxytryptamine 5A receptor in HEK 293 cells was determined using [3H]LSD as radioligand. The format is cell-based, HEK293.
5-hydroxytryptamine receptor 5A, sequence (P35364 whole entry): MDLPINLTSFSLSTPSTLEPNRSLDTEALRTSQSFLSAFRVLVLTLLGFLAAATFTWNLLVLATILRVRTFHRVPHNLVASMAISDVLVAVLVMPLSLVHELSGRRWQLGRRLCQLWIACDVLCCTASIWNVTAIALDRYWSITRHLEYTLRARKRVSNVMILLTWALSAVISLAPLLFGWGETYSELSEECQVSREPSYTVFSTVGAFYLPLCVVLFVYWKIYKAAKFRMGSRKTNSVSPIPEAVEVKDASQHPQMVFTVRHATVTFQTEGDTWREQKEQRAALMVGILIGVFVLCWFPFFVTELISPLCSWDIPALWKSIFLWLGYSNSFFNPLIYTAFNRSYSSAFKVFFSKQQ
For assay [3], the target named is 5-hydroxytryptamine receptor 1D (Homo sapiens, UniProt P28221). Briefly: Binding affinity against 5-hydroxytryptamine 1D receptor in CHO cells using [3H]5-HT as radioligand. In kind it is cell-based.
5-hydroxytryptamine receptor 1D, sequence (P28221 whole entry): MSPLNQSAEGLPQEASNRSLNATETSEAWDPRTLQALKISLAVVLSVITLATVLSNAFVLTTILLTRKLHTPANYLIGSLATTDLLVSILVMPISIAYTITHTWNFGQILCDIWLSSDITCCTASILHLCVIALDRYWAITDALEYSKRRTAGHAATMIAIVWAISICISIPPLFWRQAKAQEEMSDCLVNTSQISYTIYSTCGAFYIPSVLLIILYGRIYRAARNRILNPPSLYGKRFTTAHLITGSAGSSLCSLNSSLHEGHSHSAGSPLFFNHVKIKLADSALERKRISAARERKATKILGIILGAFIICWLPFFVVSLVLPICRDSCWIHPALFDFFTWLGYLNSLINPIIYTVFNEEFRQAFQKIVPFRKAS
Assay [4] has as its target 5-hydroxytryptamine receptor 2A (Rattus norvegicus, UniProt P14842). Briefly: Binding affinity for 5-hydroxytryptamine 2 receptor of rat cortical membrane using [3H]DOB radioligand.
The target of assay [5] is T2, 5-hydroxytryptamine receptor 1F (Homo sapiens, UniProt P30939).
T2 sequence (P30939 whole entry): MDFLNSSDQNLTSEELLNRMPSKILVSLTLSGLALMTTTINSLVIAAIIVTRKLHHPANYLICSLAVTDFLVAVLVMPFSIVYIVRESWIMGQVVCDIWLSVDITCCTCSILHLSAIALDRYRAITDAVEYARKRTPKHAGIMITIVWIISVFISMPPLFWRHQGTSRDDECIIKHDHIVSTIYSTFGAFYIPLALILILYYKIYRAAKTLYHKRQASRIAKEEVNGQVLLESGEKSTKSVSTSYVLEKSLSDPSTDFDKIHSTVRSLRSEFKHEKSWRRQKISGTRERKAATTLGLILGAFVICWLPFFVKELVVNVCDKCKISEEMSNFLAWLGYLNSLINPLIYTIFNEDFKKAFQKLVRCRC
Briefly: Binding affinity against 5-hydroxytryptamine 1F receptor in CHO cells using [3H]5-HT radioligand. In kind it is cell-based.

Assay [6] addresses 5-hydroxytryptamine receptor 1B (Homo sapiens, UniProt P28222). Briefly: Binding affinity against 5-hydroxytryptamine 1B receptor in CHO cells using [3H]5-HT as radioligand. The format is cell-based.
In another assay the target is T3, D(4) dopamine receptor (Homo sapiens, UniProt P21917).
T3 sequence (P21917 whole entry): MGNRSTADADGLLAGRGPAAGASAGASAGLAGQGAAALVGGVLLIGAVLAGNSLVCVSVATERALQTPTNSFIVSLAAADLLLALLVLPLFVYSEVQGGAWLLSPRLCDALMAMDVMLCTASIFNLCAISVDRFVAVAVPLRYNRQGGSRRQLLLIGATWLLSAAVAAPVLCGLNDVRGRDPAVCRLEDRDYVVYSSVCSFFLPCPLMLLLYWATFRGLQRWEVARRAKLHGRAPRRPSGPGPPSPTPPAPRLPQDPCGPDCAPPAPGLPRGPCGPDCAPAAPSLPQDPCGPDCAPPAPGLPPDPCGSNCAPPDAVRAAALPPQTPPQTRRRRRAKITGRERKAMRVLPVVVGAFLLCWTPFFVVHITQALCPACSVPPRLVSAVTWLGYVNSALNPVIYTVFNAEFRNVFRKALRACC
Briefly: Binding affinity against dopamine receptor D4 cloned in HEK 293 cells using [3H]spiperone radioligand. The format is cell-based, HEK293.

In assay [7] the target is 5-hydroxytryptamine receptor 7 (Homo sapiens, UniProt P34969). Briefly: Binding affinity for 5-hydroxytryptamine 7 receptor human cloned receptors in CHO cells using [3H]5-HT. In kind it is cell-based.
5-hydroxytryptamine receptor 7, sequence (P34969 whole entry): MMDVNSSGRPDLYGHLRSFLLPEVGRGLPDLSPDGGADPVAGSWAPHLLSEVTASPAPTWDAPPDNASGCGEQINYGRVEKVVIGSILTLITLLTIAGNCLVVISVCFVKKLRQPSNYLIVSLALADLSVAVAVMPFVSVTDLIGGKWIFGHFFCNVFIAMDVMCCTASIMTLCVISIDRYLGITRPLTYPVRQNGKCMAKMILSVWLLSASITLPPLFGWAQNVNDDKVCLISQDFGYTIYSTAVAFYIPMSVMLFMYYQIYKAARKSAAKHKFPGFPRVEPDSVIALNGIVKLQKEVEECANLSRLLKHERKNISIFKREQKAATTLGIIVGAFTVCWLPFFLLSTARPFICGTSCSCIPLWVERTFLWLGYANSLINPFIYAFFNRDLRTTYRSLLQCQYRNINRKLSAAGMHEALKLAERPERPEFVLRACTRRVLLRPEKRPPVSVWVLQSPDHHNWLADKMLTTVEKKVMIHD
In the next assay the target is D(3) dopamine receptor (Homo sapiens, UniProt P35462). Briefly: Binding affinity against dopamine receptor D3 in HEK 293 cells using [3H]spiperone radioligand. The format is cell-based, HEK293.
D(3) dopamine receptor, sequence (P35462 whole entry): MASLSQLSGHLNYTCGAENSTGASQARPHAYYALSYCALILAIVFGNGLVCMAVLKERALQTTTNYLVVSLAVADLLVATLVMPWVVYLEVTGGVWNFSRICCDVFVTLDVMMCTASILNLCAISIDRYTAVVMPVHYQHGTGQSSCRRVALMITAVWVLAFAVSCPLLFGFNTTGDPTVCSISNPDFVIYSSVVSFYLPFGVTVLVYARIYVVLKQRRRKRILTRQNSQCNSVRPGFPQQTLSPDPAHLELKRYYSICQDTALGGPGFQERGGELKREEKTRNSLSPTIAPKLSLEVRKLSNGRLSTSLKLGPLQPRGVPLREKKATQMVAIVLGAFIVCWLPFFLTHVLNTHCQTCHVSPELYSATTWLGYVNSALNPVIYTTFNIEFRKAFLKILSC
Another assay concerns the target D(2) dopamine receptor (Homo sapiens, UniProt P14416). Briefly: Binding affinity against dopamine receptor D2 using [3H]spiperone radioligand in CHO cells. In kind it is cell-based.
The target in assay [8] is T4, 5-hydroxytryptamine receptor 1A (Homo sapiens, UniProt P08908).
T4 sequence (P08908 whole entry): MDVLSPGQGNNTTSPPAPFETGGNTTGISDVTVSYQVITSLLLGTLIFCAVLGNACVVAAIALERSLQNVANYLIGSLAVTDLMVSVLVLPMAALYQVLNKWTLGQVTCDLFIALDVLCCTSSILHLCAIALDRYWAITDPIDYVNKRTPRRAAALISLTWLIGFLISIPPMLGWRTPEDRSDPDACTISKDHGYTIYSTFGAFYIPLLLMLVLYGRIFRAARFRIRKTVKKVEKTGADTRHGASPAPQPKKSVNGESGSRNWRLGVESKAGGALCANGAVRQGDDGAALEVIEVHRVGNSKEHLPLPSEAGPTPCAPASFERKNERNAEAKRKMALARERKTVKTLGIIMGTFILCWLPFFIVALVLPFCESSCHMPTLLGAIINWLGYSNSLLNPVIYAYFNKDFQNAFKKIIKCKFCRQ
Briefly: Binding affinity against 5-hydroxytryptamine 1A receptor in HeLa cells was determined using [3H]5-HT. In kind it is cell-based.

Assay [9] deals with T2, 5-hydroxytryptamine receptor 1F. Briefly: Binding affinity against 5-hydroxytryptamine 1F receptor in CHO using [3H]5-HT radioligand.
The target of assay [10] is T1, 5-hydroxytryptamine receptor 6. Briefly: Binding affinity as displacement of [3H]5-HT binding to 5-hydroxytryptamine 6 receptor in HeLa cells. The format is cell-based. In short, it runs like this: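 Membranes from HeLa cells stably expressing cloned human 5-HT6 receptor, in 50 mM Tris with 0.03% ascorbic acid, pH 7.6. […] Nonspecific binding defined by 10 µM 5-HT. Filtration, then scintillation counting. One-site fit gave IC50, converted to Ki by Cheng-Prusoff. Geometric mean of ≥3 independent duplicate runs.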

5-hydroxytryptamine receptor 1B, sequence (P28222 whole entry): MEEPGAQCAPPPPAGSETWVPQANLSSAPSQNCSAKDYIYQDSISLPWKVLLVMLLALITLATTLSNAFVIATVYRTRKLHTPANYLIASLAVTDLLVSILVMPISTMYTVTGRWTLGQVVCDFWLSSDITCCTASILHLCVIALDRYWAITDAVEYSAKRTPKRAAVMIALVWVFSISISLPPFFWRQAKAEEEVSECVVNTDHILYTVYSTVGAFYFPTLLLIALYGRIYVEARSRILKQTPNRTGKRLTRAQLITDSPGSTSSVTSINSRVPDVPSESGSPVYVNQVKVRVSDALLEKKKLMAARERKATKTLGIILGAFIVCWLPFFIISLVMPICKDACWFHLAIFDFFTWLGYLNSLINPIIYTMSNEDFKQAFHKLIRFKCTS
D(2) dopamine receptor, sequence (P14416 whole entry): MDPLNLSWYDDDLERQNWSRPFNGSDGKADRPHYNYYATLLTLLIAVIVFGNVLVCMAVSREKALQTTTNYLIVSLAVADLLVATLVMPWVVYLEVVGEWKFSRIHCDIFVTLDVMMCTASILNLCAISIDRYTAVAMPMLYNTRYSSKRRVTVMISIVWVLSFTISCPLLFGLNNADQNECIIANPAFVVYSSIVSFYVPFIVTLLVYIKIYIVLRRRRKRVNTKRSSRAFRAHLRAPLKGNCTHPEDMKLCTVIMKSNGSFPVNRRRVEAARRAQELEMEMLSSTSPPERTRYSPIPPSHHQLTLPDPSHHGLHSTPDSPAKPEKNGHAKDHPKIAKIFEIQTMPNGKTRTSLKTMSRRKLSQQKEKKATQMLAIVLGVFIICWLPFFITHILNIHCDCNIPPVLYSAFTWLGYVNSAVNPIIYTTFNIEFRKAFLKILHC
T1 sequence (P50406 whole entry): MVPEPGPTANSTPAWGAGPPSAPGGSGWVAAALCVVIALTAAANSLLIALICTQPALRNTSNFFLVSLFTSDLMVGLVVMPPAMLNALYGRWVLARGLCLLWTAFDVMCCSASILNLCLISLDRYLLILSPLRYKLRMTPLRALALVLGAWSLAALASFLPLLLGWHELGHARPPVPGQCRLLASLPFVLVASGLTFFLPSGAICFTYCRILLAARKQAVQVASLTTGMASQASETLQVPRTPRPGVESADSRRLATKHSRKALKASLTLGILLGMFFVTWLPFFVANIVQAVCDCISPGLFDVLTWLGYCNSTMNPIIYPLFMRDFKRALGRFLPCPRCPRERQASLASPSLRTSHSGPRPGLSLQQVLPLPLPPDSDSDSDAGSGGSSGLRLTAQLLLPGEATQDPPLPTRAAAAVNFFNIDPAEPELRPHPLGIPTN
5-hydroxytryptamine receptor 2A, sequence (P14842 whole entry): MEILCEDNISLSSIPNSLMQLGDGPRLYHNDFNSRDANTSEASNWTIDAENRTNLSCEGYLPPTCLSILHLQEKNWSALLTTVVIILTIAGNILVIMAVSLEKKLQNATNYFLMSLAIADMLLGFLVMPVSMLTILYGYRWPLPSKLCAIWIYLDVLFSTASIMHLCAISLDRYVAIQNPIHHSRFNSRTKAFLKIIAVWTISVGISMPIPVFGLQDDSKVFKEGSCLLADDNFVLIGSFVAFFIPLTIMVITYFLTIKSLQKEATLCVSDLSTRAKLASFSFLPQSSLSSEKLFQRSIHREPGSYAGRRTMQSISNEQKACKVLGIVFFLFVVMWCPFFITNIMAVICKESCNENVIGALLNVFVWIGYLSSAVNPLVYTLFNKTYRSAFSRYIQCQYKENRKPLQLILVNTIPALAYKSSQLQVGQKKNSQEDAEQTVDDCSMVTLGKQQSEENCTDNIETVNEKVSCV

Compound `CN(C)CCc1cn(S(=O)(=O)c2ccccc2)c2ccc(O)cc12` gave a Ki in assay [1] of 19 nM.
In the case of `CN(C)CCc1cccc2[nH]c(C(=O)c3ccccc3)cc12`, in assay [1], the Ki stood at 260 nM.
`COc1ccc2c(c1)C(CCN(C)C)CN2S(=O)(=O)c1ccccc1` (stereo not given): the inhibition constant (Ki) in [1] was found to be 63 nM.
For the compound `NCCc1cccc2c1ccn2S(=O)(=O)c1ccccc1`, the Ki in [2] came out at 1200 nM; in [3], 4.5 nM; in assay [1], 2.4 nM; in assay [4], 4.8 nM; in [5] it was 47 nM; in assay [6], 6.5 nM. Further, the inhibitory constant (Ki) at D(4) dopamine receptor was over 3200 nM; in assay [7], 29 nM; at D(3) dopamine receptor it was 940 nM; on D(2) dopamine receptor, over 1700 nM; in assay [8] it was 140 nM.
On to `CN(C)CCc1cccc2c1cc(C(=O)c1ccccc1)n2S(=O)(=O)c1ccccc1`, for which the Ki in assay [2] amounted to 1600 nM; in assay [3] it was 98 nM; in [1], 3 nM; in assay [4] it was 6.6 nM; in [5] it was 570 nM; in [6] it was 190 nM. Also, the Ki at D(4) dopamine receptor is over 3200 nM; in [7] it was 1300 nM; on D(3) dopamine receptor, 66 nM; at D(2) dopamine receptor, 750 nM; in assay [8] it was 480 nM.
On to `COc1ccc2c(c1)c(CCN(C)C)c(C)n2S(=O)(=O)c1ccccc1`, for which the Ki in assay [1] turned out to be 12 nM.
Consider `CN(C)CCc1cn(C(=O)OC(C)(C)C)c2ccc(O)cc12`, for which the affinity in assay [1] corresponds to a Ki of 370 nM.
On the same count and under the same terms, under `CN(C)CCc1cn(S(=O)(=O)c2ccccc2)c2ccc(C#N)cc12` stands 33 nM.
In the case of `CN(C)CCc1cn(S(C)(=O)=O)c2ccccc12`, affinity in [1] was put at a Ki of 620 nM.
For `Cc1ccc(S(=O)(=O)n2cc3c4c(cccc42)[C@H](O)[C@@H](N(C)C)C3)cc1`, the Ki was over 6400 nM in assay [2]; 3900 nM in assay [3]; 7.2 nM in assay [1]; 320 nM in assay [4]; 3100 nM in assay [6]; over 3200 nM at D(4) dopamine receptor. Also, the Ki was over 5800 nM in assay [7], 3700 nM on D(3) dopamine receptor, over 1700 nM at D(2) dopamine receptor and over 5600 nM in assay [8].
On to `COc1ccc2c(c1)c(CCN(C)C)cn2S(=O)(=O)c1cccc(Cl)c1`, for which the Ki in [1] amounted to 7.9 nM. This lies in the single-digit nanomolar range.
On the same count and under the same terms, next, `COc1ccc2c(c1)c(CCN(C)C)cn2S(=O)(=O)c1ccc(C)cc1`: 45 nM; `COc1ccc2c(c1)c(CCN(C)C)cn2S(=O)(=O)c1ccccc1Cl`: 11 nM.
`CN(C)CCc1cn(C(=O)c2ccccc2)c2ccc(O)cc12`: the Ki in [9] was found to be 29 nM; in assay [2], 4500 nM; in assay [3], 180 nM; in assay [1], 54 nM; in assay [4], 200 nM; in assay [6], 420 nM. Further, the Ki at D(4) dopamine receptor was over 3900 nM; in [7] it was 1600 nM; on D(3) dopamine receptor, over 3500 nM; on D(2) dopamine receptor, over 2200 nM; in [8] it was 620 nM.
As for `CCOC(=O)c1[nH]c2ccccc2c1CCN(C)C`, the Ki is 330 nM in assay [3]; 20 nM in [1]; 130 nM in assay [4]; 2000 nM in assay [5]; 910 nM in [6]; 1600 nM at D(4) dopamine receptor. The Ki is 510 nM in assay [7], 110 nM at D(3) dopamine receptor, 59 nM on D(2) dopamine receptor and 1800 nM in assay [8].
In turn, `COc1cccc(Cc2noc(-c3[nH]c4ccccc4c3CCN(C)C)n2)c1` registered a Ki in assay [1] of 1.3 nM.
Still for that read-out and setting: next, `CO[C@H]1c2cccc3c2c(cn3S(=O)(=O)c2ccc(C)cc2)C[C@@H]1N(C)C`: 130 nM; `COc1ccc2c(c1)c(CCN)cn2S(=O)(=O)c1ccccc1`: 40 nM.
With `COc1ccc2c(c1)c(CCN(C)C)cn2S(=O)(=O)c1cccs1`, in [1], the Ki worked out at 8.3 nM.
As for `COc1ccc2c(c1)c(CCN1CCOCC1)cn2S(=O)(=O)c1ccccc1`, the Ki in [1] was found to be 1700 nM.
Still for that read-out and setting: under `CN(C)CCc1cn(S(=O)(=O)c2ccccc2)c2ccc(OCc3ccccc3)cc12` stands 320 nM; under `COc1ccc2[nH]c(C)c(CCN(C)C)c2c1`, 89 nM; under `COc1ccc2c(c1)c(CCN(C)C)cn2S(=O)(=O)c1ccc(Cl)cc1`, 17 nM.
In [1], `COc1ccc2c(c1)c(CCN(C)C)cn2S(=O)(=O)c1ccc2ccccc2c1` returned a Ki of 9.8 nM.
Take `COc1ccc2c(c1)c(CCN(C)C)cn2S(=O)(=O)c1ccccc1`: the Ki in assay [2] was over 5000 nM; in [3], 720 nM; in [4], 65 nM; in assay [5] it was 2500 nM; in [6] it was 2200 nM; on D(4) dopamine receptor, over 3200 nM. Also, the Ki in assay [7] was 1900 nM; on D(3) dopamine receptor it was 80 nM; on D(2) dopamine receptor it was 210 nM.
Turning to `COc1ccc(S(=O)(=O)n2cc(CCN(C)C)c3cc(OC)ccc32)cc1`, in assay [1], the affinity, expressed as Ki, was 26 nM.
As for `CN(C)CCc1cccc2c1ccn2S(=O)(=O)c1ccccc1`, the Ki in [2] amounted to 3400 nM; in [3], 9.3 nM; in [1], 1.5 nM; in assay [4], 18 nM; in assay [5] it was 3.9 nM; in assay [6] it was 11 nM. Further, the Ki at D(4) dopamine receptor is over 3200 nM; in assay [7], 460 nM; on D(3) dopamine receptor, 300 nM; on D(2) dopamine receptor, 1600 nM; in assay [8], 170 nM.
Regarding `CN(C)CCc1cn(S(=O)(=O)c2ccccc2)c2ccccc12`, the Ki in assay [2] is 4000 nM; in [3], 510 nM; in assay [1] it was 2.9 nM; in [4], 84 nM; in [5], 770 nM; in assay [6], 2300 nM. Also, the Ki at D(4) dopamine receptor is over 3200 nM; in assay [7], 3700 nM; at D(3) dopamine receptor, 23 nM; at D(2) dopamine receptor it was 62 nM; in assay [8], 520 nM.
In assay [10], `CN(C)CCCc1cccc2c1ccn2S(=O)(=O)c1ccccc1` yielded a Ki of 7.9 nM.
